Molecules are shown by their SMILES. Calls of active or inactive are those of the source. No cut-off for these calls is given here.

One may read the IC50 as the concentration that gives 50% inhibition. As usually defined, the logP is the decadic logarithm of the partition coefficient of the neutral form, usually between octanol and water.

Series [1] in a line: Inhibition of monoamino oxidase B from F344/N rat brain cortex.
Series [2] can be described thus: Lipophilicity, log P of the compound. Type of series: physicochemical. Particulars: octanol/water.
Series [3] deals with Mitogen-activated protein kinase; ERK1/ERK2 (Homo sapiens) (UniProt P27361+P28482). Kind of series: Activation of ERK1/2 in T20 cells at 10 uM relative to nontreated cells. It is filed as cell-based. In short, it runs like this:
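T20 cells plated at 5 × 10⁵/well, grown 18 h at 37 °C, then 18 h with tetracycline 1 µg/ml. Medium switched to DMEM with 0.5% FBS and compounds added at 10 µM. Lysis in Tris-HCl pH 8.0 buffer with Triton X-100 and inhibitors; 50 lg protein run on 12% SDS-PAGE and immunoblotted for phospho-ERK1/2 and total ERK1/2. Read-out p-ERK/ERK % of untreated; three experiments.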

The subject of another series is T20. Kind of series: Inhibition of gamma secretase in T20 cells assessed as amyloid precursor protein cleavage at 10 uM after 24 hrs by luciferase reporter gene assay. Type of series: cell-based. More on the design: scale not given: the % may be the effect or the level left. In short, it runs like this: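 T20 cells (stable C99-luciferase reporter line, kept in hygromycin/blasticidin/zeocin medium) plated 2 × 10⁴/well and held 24 h at 37 °C. Compounds added at 10 µM final with tetracycline 1 µg/ml for 24 h at 37 °C. Luminescence read with Steady-Glo reagent as fold luciferase activation versus DMSO; triplicates.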

Series [4] can be described thus: Increase in sAPP alpha secretion in gamma-30 cells. It is filed as functional, cell-based. An outline of the steps: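 Conditioned media from c-30 cells (full-length APP with human PS1, Aph-1a2, Pen-2), normalised to lysate protein content. Immunoprecipitated with rabbit polyclonal anti-Ab1–17, separated by SDS–PAGE and Western blotted with mouse monoclonal 6E10 to detect sAPPa.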

Chain of Mitogen-activated protein kinase; ERK1/ERK2 (Homo sapiens) (P27361 whole entry, looked up): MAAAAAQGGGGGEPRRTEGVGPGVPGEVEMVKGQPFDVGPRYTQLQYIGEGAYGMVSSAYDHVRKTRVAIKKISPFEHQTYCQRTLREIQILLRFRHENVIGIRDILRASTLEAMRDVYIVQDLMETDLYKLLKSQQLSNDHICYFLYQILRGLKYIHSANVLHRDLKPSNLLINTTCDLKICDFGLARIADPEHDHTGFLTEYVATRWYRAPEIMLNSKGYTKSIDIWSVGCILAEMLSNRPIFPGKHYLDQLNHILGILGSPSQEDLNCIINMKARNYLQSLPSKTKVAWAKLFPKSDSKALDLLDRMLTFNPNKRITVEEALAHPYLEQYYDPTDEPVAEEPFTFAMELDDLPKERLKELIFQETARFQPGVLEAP
Chain of Mitogen-activated protein kinase; ERK1/ERK2 (Homo sapiens) (P28482 whole entry, looked up): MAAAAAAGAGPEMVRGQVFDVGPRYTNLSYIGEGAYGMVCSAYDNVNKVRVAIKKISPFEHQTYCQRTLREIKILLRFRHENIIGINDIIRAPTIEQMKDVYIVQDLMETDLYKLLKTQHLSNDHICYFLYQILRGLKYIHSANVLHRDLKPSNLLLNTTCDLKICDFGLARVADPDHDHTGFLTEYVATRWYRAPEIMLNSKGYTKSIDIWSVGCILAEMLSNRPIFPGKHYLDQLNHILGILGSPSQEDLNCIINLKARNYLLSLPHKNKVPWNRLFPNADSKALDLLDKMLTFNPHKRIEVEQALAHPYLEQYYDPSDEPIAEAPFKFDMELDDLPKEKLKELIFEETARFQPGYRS

In series [1], `O=C(Oc1ccc2c(c1)CN(CC1CC1)CC2)N1CCCC1` gave an IC50 of 14.9 µM. For the same compound, the logP in series [2] was 2.67.
On the same counts, the results for `C#CCN1CCc2ccc(OC(=O)N3CCOCC3)cc2C1` are 18.7 µM and 1.57.
As to `C#CCN1CCc2ccc(OC(=O)N(C)CC)cc2C1`, half-maximal inhibition in series [1] (IC50) required 21.5 µM. In series [2], this compound displayed a logP of 2.25.
`O=C(Oc1ccc2c(c1)CN(CC1CC1)CC2)N1CCCCC1`: the Activity in series [3] amounted to 155%; in the series on T20, 35%. Moreover, in series [1], the IC50 worked out at 11.6 µM. In addition, the logP in series [2] was 3.09. In addition, the result in series [4] was Active.
In series [3], `C#CCN[C@@H]1CCc2ccccc21` [RASAGILINE] returned an Activity of 131%. In series [1], this compound yielded an IC50 of 2.1 µM. The compound also registered a logP in series [2] of 2.29.
On to `CCN(C)C(=O)Oc1ccc2c(c1)CN(CC1CC1)CC2`, for which the Activity in series [3] turned out to be 131%; with T20 it was 35%. Further, half-maximal inhibition in series [1] (IC50) required 12.8 µM. This compound showed a logP in series [2] of 2.69. Further, the result in series [4] was Active.
Turning to `C#CCN1CCc2ccc(OC(=O)N3CCCCC3)cc2C1`, the IC50 in series [1] amounted to 15.7 µM. The logP in series [2] was found to be 2.63.
Taken in the same sequence, the figures for `C#CCN1CCc2ccc(OC(=O)N3CCCC3)cc2C1` were 13.9 µM and 2.23.
For `O=C(Oc1ccc2c(c1)CN(CC1CC1)CC2)N1CCOCC1`, the Activity in series [3] was determined as 138%; with T20, 35%. In series [1], this compound had an IC50 of 18.5 µM. This compound also registered a logP in series [2] of 2.29. Moreover, the result in series [4] was Active.
